Experimental findings from ChEMBL document CHEMBL2057185, “Analogs of N'-hydroxy-N-(4H,5H-naphtho[1,2-d]thiazol-2-yl)methanimidamide inhibit Mycobacterium tuberculosis methionine aminopeptidases” (Bioorg Med Chem, 2012) are described below.

The structures appear in SMILES notation. Values after ≈ are worked out from the molar mass of the structure shown. Active and inactive are the calls of the source. The calls are words filed in the database; no cut-off is given here.

The nature of data set [1]: Inhibition of Mycobacterium tuberculosis C-terminal His6-tagged MetAP1A using methionylprolyl-p-nitroanilide as substrate incubated for 20 mins prior to substrate addition measured for 20 mins by spectrophotometry in presence of Co2+. The essentials:
(§1)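 Coupled colorimetric assay in 40 mM HEPES pH 7.5, 100 mM NaCl, 10 µM CoCl₂ or MnCl₂. Enzyme was 200 nM MetAP1a or 100 nM MetAP1c, with 1.5 U/mL Bacillus coagulans proline aminopeptidase as coupling enzyme. Eleven inhibitor levels (0.049–50 µM) were preincubated 20 min at room temperature. Met-Pro-pNA was added to 600 µM final, and A405 was followed 20 min against DMSO wells. IC50 came from nonlinear regression, averaging ≥3 independent triplicate experiments ± SD.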

Data set [2] is described as follows: Chemical stability of the compound in Middlebrook 7H9 broth at 200 ug/mL after 10 days by HPLC analysis. In kind it is physicochemical. The following applies: 240 h.
Data set [3] is described as follows: Inhibition of Mycobacterium tuberculosis C-terminal His6-tagged MetAP1A using methionylprolyl-p-nitroanilide as substrate incubated for 20 mins prior to substrate addition measured for 20 mins by spectrophotometry in presence of Mn2+. A digest of the protocol: as §1
Data set [4] has as its system Mycobacterium tuberculosis. In words: Antimycobacterial activity against Mycobacterium tuberculosis H37Rv after 2 weeks. The data set is classed as functional. The following applies: 336 h. The essentials: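 Each well received log-phase M. tuberculosis H37Rv diluted to ≈10⁶ CFU/mL in 7H9. An uninoculated sterile control was included. Plates were sealed and incubated 37 °C for two weeks.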

The nature of data set [5]: Inhibition of Mycobacterium tuberculosis N-terminal His6-tagged MetAP1C using methionylprolyl-p-nitroanilide as substrate incubated for 20 mins prior to substrate addition measured for 20 mins by spectrophotometry in presence of Mn2+. A digest of the protocol:
as §1

A short description of data set [6]: Inhibition of Mycobacterium tuberculosis N-terminal His6-tagged MetAP1C using methionylprolyl-p-nitroanilide as substrate incubated for 20 mins prior to substrate addition measured for 20 mins by spectrophotometry in presence of Co2+. The essentials: as §1
The nature of data set [7]: Mn2+ chelation activity of the compound at 10 uM. In kind it is functional. A digest of the protocol: (§2)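 UV-vis spectra were recorded for compounds at 10 µM in MetAP assay buffer, with and without 10 µM cobalt or manganese chloride.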
Data set [8] can be described thus: Co2+ chelation activity of the compound at 10 uM. The data set is classed as functional. A digest of the protocol:
as §2

The nature of data set [9]: Inhibition of Mycobacterium tuberculosis MetAP1C expressed in Escherichia coli using Met-AMC as substrate in presence of Mn2+.
In data set [10] the test system is Mycobacterium tuberculosis. In words: Antimycobacterial activity against Mycobacterium tuberculosis H37Rv ATCC 27294 after 7 days by microplate alamar blue assay. The data set is classed as functional. The following applies: H37Rv ATCC 27294, 168 h. A general note: Alamar Blue is a resazurin reagent that responds to reducing activity.
Data set [11] in a line: Inhibition of Mycobacterium tuberculosis MetAP1A expressed in Escherichia coli using Met-AMC as substrate in presence of Mn2+.

In general, IC50 refers to the point on the concentration scale where inhibition reaches its midpoint. The MIC is the lowest concentration found to suppress growth. Low readings indicate a more susceptible organism, high ones a less susceptible organism. With `COc1ccc2c(c1)CCc1sc(N/C=N\O)nc1-2`, the IC50 in data set [1] was 5.35 µM; in [3], above 50 µM; in [5] it was above 50 µM; in [6] it was 1.33 µM. Further, the Stability result in data set [2] was “Stable”. This compound also registered an MIC in data set [4] above 200 µg/mL.

Regarding `COc1ccc2c(c1)CCc1sc(NC(=O)[C@H](C)O)nc1-2`, the IC50 in [1], in data set [3], in [5] and in data set [6] was above 50 µM in each case.

Regarding `O=C1C(Br)=C(Br)C(=O)c2ccccc21` [2,3-Dibromo-1,4-naphthoquinone], the IC50 in data set [1] stood at 1.14 µM; in data set [6], 0.71 µM. Besides, in data set [4], the MIC was determined as 25 µg/mL (≈ 79.1 µM).

Regarding `Nc1nc2c(s1)CCc1ccccc1-2`, the IC50 in data set [1], in [3], in data set [5] and in data set [6] was above 50 µM in each case.

`CCCCCCCCC(=O)Nc1nc2c(s1)CCc1ccccc1-2`: the IC50 in data set [1], in data set [3], in [5] and in data set [6] was above 50 µM each time.

Turning to `O/N=C\Nc1nc2c(s1)CCc1ccccc1-2`, the IC50 is 11.5 µM in data set [1], above 50 µM in data set [3], above 50 µM in [5] and 1.05 µM in [6]. The Stability entry in [2] is “Stable”. In data set [4], this compound displayed an MIC of 100 µg/mL (≈ 408 µM).

Take `COc1cc2c(cc1OC)-c1nc(N/C=N\O)sc1CC2`: the IC50 in data set [1] is 14.6 µM; in data set [3] it was 14.6 µM; in data set [5] it was above 50 µM; in data set [6], 3.77 µM. The compound also yielded an MIC in data set [4] above 200 µg/mL.

For `COc1ccc2c(c1)Cc1sc(N/C=N\O)nc1-2`, the IC50 in [1], in data set [3], in data set [5] and in data set [6] was above 50 µM in each case. Also, 100 µg/mL (≈ 383 µM) was the least that counted as inhibitory in data set [4] (MIC).

Take `COc1ccc2c(c1)CCc1sc(NC(C)=O)nc1-2`: the IC50 in data set [1], in [3], in [5] and in [6] was above 50 µM in each case.

As to `COc1ccc2c(c1)CCc1sc(/N=C/c3ccco3)nc1-2`, the IC50 in data set [1], in data set [3], in data set [5] and in data set [6] was above 50 µM each time.

On to `COc1ccc2c(c1)-c1nc(NC=NO)sc1CC2`, for which the IC50 in data set [1] is 1.9 µM; in [3] it was above 50 µM; in data set [5], 2.33 µM; in data set [6] it was 0.64 µM. For the same compound, the Stability entry in data set [2] was “Stable”. Also, the MIC in data set [4] was 200 µg/mL (≈ 726 µM).

As for `O/N=C\Nc1nc2c(s1)CCc1cc3c(cc1-2)OCO3`, the IC50 is 15.4 µM in data set [1], above 20 µM in data set [3], 12.5 µM in [5] and above 20 µM in [6]. The compound also came in with an MIC in [4] above 200 µg/mL.

Take `COc1ccc2c(c1)CCc1sc(N)nc1-2`: the IC50 in [1], in data set [3], in data set [5] and in [6] was above 50 µM each time.

As to `COc1ccc2c(c1)OC(c1ccccc1)c1sc(N/C=N\O)nc1-2` (configuration not stated), the IC50 was 6.7 µM in data set [1], 9.7 µM in data set [3], above 50 µM in [5] and above 50 µM in data set [6]. Besides, in data set [4], the MIC was above 200 µg/mL.

On to `COc1cccc2c1CCc1sc(N/C=N\O)nc1-2`, for which the IC50 in [1] turned out to be 11.3 µM; in [3] it was 11.7 µM; in [5] it was 10.3 µM; in data set [6], 1.89 µM. This compound also displayed an MIC in data set [4] above 200 µg/mL.

In the case of `CN(C)/C=N/c1nc2c(s1)CCc1ccccc1-2`, the half-inhibitory concentration (IC50) in [1] was 28.9 µM; in data set [3] it was 27.7 µM; in data set [5], above 50 µM; in [6], 36.3 µM.

As for `O/N=C\Nc1nc2c(s1)COc1cc3c(cc1-2)OCO3`, the outcome in [7] and in data set [8] was Active. The IC50 is 1.43 µM in [1], above 10 µM in data set [3], 4.4 µM in data set [5] and 0.73 µM in data set [6]. Besides, in data set [4], inhibition of growth (MIC) required 100 µg/mL (≈ 343 µM).

Consider `CO[C@@H](C(=O)NCCOc1c(C)cc(C)cc1C)[C@H](O)[C@@H](O)[C@H](O)/C=C/C(C)(C)C`, for which the IC50 in data set [9] amounted to 0.54 µM; in data set [11] it was 6.9 µM. For the same compound, inhibition of growth in data set [10] (MIC) required 18.5 µg/mL (≈ 43.7 µM).

For the compound `COc1ccc2c(c1)CCc1sc(/N=C/c3ccccc3O)nc1-2`, the IC50 in data set [1], in [3], in [5] and in data set [6] was above 50 µM in each case.

For `O/N=C\Nc1nc2c(s1)CCOc1cc3c(cc1-2)OCO3`, the result in [7] and in [8] was Active. For the same compound, the IC50 in [1] came to 1.26 µM; in data set [3] it was 24.5 µM; in data set [5], 3.13 µM; in data set [6], 0.38 µM. The Stability result in [2] was “Stable”. In [4], the MIC was above 200 µg/mL.

Turning to `COc1ccc(-c2csc(N/C=N\O)n2)cc1OC`, the IC50 in data set [1] is above 20 µM; in data set [3] it was above 20 µM; in [5] it was 7 µM; in data set [6], 6.6 µM. The compound further came in with an MIC in data set [4] of 200 µg/mL (≈ 716 µM).

On to `O/N=C\Nc1nc2c(s1)CCCc1cc3c(cc1-2)OCO3`, for which the IC50 was 15.4 µM in data set [1], above 50 µM in [3], 14.5 µM in data set [5] and 1.4 µM in data set [6]. Also, in [4], the MIC was above 200 µg/mL.

With `CCCCCCCCC(=O)Nc1nc2c(s1)CCc1cc(OC)ccc1-2`, the IC50 in data set [1], in data set [3], in data set [5] and in data set [6] was above 50 µM throughout.

`COc1ccc2c(c1)OCc1sc(N/C=N\O)nc1-2`: the outcome in [7] and in data set [8] was Active. In addition, the IC50 is 4.9 µM in data set [1], 4.7 µM in data set [3], above 50 µM in [5] and above 50 µM in [6]. The same compound had an MIC in data set [4] above 200 µg/mL.
